CAL PDZ FP-1: blocks peptide binding to human CAL PDZ domain | 330,000 compounds, 0.02% hits | inhibition, % at 20 µM | purified CAL PDZ, TMR-peptide fluorescence polarization, 1 h | AID 504414;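 active = highest replicate inhibition of at least 40%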;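 also: plate controls were DMSO neutral control wells for no effect and unlabeled competitor peptide control wells for full effect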
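Material: tagged CAL PDZ domain; buffer or medium: 25 mM sodium phosphate pH 7.4, 150 mM NaCl, TCEP, IgG, Thesit; compound dosing: single point, 20 µM; schedule: 1 h incubation at room temperature before polarization reading; measured by: FP readout, S and P plane fluorescence; read-out basis: percent inhibition from loss of millipolarization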
dFosB activator: enhances mouse delta FosB homodimer DNA binding; activation, % at 25 µM; 340,000 compounds, 0.99% hits; P13346; purified delta FosB, TAMRA-CDK5 oligo fluorescence polarization; percent of positive-control signal above neutral wells;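 active = mean activation above about 17%, with every replicate also reaching it, limit read from the data, passing the limit was not always enough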
CAL PDZ FP-2: CAL PDZ (human) peptide binding inhibition; 300,000 compounds, 0.92% hits; inhibition, % at 24.9 µM; Q9HD26; AID 602252; purified CAL PDZ, TMR-peptide fluorescence polarization, 1 h;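 active = mean inhibition of at least 30% with at least half of replicates also reaching 30%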;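 also: 0% = DMSO neutral control and 100% = excess unlabeled competitor peptide PRC23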
PKA-R1A activ: activates the PKA-R1A holoenzyme complex; P00514+P68181; PKA-R1A dissociation, Cy5-IP20 fluorescence polarization; scaled: DMSO 0%, 113 µM cGMP 100%; activation, % at 11.4 µM; 340,000 compounds, 0.083% hits; AID 504707;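 active = percent activation above the mean of all tested compounds plus 3 SD, cut at about 19% in these data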;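 also: higher means more PKAc released from R1A so a rise in polarization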
NTR1 ag: agonists of human neurotensin receptor NTR1 | activation, % at 20 µM | P30989 | 330,000 compounds, 0.17% hits | NTR1-U2OS beta-arrestin-GFP spot imaging, agonist mode;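 active = activation at or above 40% of the spot to cytoplasm intensity ratio, with at least 20 cells analyzed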;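 also: 0% = DMSO without peptide and 100% = 100 nM NTR1 peptide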
Target sequence (P30989 whole entry, looked up): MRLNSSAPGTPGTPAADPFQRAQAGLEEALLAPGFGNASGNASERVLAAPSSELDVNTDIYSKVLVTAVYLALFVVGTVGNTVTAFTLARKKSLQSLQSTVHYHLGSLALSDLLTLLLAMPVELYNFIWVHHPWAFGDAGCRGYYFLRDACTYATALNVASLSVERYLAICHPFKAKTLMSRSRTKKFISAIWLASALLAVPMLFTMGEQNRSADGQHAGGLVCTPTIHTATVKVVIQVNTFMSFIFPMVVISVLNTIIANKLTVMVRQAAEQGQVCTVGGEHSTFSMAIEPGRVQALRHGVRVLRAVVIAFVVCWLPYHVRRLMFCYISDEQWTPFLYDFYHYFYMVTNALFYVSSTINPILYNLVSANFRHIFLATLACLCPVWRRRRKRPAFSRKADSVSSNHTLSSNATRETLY
PKA-R2B activ: activates the human PKA-R2B holoenzyme complex. activation, % at 11.4 µM. AID 504700. PKA-R2B holoenzyme dissociation, Cy5-IP20 fluorescence polarization; R2B truncated from residue 108, S112A mutant; 0% DMSO only, 100% 113 µM cGMP. 340,000 compounds, 0.079% hits. P22694+P31323;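 active = activation above a cutoff set at the mean over all compounds plus 3 SD, cut at about 18% in these data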;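 also: higher means more holoenzyme dissociation and a rise in polarization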
* hit, by the source's call; · = not tested or not shown; + = active, no number. Hits are enriched below; roughly 2% of the tested compounds scored in any of these assays.

SMILES	CAL PDZ FP-1	dFosB activator	CAL PDZ FP-2	PKA-R1A activ	NTR1 ag	PKA-R2B activ
CCOc1cc(/C=N/NC(=O)Cc2ccc(C(F)(F)F)cc2[N+](=O)[O-])ccc1O	-2	-14	0	-2	5	-8
CCS(=O)(=O)c1nc(S(=O)(=O)c2ccc(Cl)cc2)c(NCCCN2CCCC2=O)s1	-1	-6	-2	2	-1	-2
CCCn1c(N)c(C(=O)CSc2nc(C)cs2)c(=O)[nH]c1=O	-2	2	4	2	1	3
CCOC(=O)C1=NNC(C(=O)c2ccccc2)C1c1ccc(C)cc1 (centres undefined)	-1	-7	59*	2	0	-4
CCOc1cccc2c1OC1(C)CC2NC(=O)N1c1cccc(Cl)c1 (centres undefined)	·	2	93*	-4	1	-11
Cc1ccc(S(=O)(=O)N(C)c2ccc(OC(=O)CN3C(=O)NC4(CCCC4)C3=O)cc2)cc1	0	-10	-1	5	1	5
c1ccc2c(c1)CC1(CCCC1)N=C2N1CCOCC1	0	-1	68*	-4	1	-6
CC1CC(C)C(=NNC(N)=O)C(C(O)CC2CCC(=O)NC2=O)C1 (centres undefined)	1	6	51*	6	·	5
Cc1cn(CC(=O)NCc2ccccn2)c(=O)[nH]c1=O	0	-4	+	-5	·	-4
O=C(OCc1ccccc1)N1CCC2CC1c1cc(-c3ccccc3)ccc12 (centres undefined)	0	-13	53*	-3	·	0
Cc1onc(-c2c(F)cccc2Cl)c1C(=O)NCc1ccccn1	-1	-1	88*	-2	-1	-1
CCn1ccc(C(=O)Nc2ccsc2C(=O)OC)n1	0	-34	0	9	1	6
Cc1c(C)n(CCN(C)C)c2ccc(C(=O)OCCN(C)C)cc12	-2	20*	-4	0	·	-1
CCOc1ccc(S(=O)(=O)NC(C)C(=O)NCc2ccc3c(c2)OCO3)cc1 (centres undefined)	0	-6	76*	-3	0	-7
CC(O)(c1ccccc1)c1ccc2ccccc2n1 (centres undefined)	-1	6	45*	-1	·	-6
O=C(Cn1cnc2ccccc2c1=O)N1CCN(S(=O)(=O)c2ccc(F)cc2)CC1	0	-7	·	-11	2	2
Cc1ccc(C(C[N+](=O)[O-])Sc2ccc(N)cc2)cc1 (centres undefined)	-1	1	·	2	54*	-7
O=C(CSc1cc(Cl)ccc1Cl)NC1CCCC1	-3	-6	-5	-4	0	-6
O=S1(=O)N=C(N2CCOCC2)c2ccccc21	0	-7	0	-3	0	-2
CN(c1ccc(OCC(=O)OCC(=O)Nc2ccc([N+](=O)[O-])cc2)cc1)S(=O)(=O)c1cccs1	0	-7	95*	1	·	-4
Cc1ccc(C(=O)N/N=C\c2cccc(OC(=O)c3cccc(F)c3)c2)cn1	-1	-17	0	-14	2	-16
CC(C)COC(=O)N(C)C[C@H]1OCc2cnnn2CCCC(=O)N([C@H](C)CO)C[C@H]1C	·	·	·	9	·	-9
CCOC(=O)c1csc(Nc2nc3ccc(F)cc3s2)n1	0	-1	39*	0	6	-7
COc1ccc(/C=C/C(=O)NCC(=O)N/N=C(/CCC(=O)O)c2ccccc2)cc1	-1	-4	32*	-19	0	-10
CC1(C(=O)NC(=S)N(CCC#N)Cc2cccnc2)CC1(Cl)Cl (centres undefined)	·	·	·	·	0	·
CC1CCCCC12NC(=O)N(CC(=O)OCc1cccc(F)c1)C2=O (centres undefined)	0	2	56*	-1	-1	-5
COc1ccc(C(CC(=O)O)NC(=O)c2ccccc2[N+](=O)[O-])cc1 (centres undefined)	0	-6	31*	-7	0	7
O=C1NC(=O)/C(=C/c2ccc(N3CCOCC3)o2)N1	-1	1	31*	3	-1	6
Cc1cc(C)c(S(=O)(=O)NCC(c2cccnc2)N2CCN(Cc3ccccc3)CC2)c(C)c1 (centres undefined)	-3	-2	-1	-14	1	0
Cc1ccc(S(=O)(=O)NCC(=O)OCC(=O)NC(=O)NC2CCCC2)cc1	1	0	73*	-6	0	7

High-throughput results deposited in PubChem by several laboratories.
